Measurements reported in PMC6097893 (Cell chemical biology, 2018).

Columns and labels:
[1] = system: DENV2 NGC E-M196V mutant virus; assay: Viral infectivity assay; type: cell-based, dengue virus serotype 2; conditions: versus DENV2 NGC wildtype
Outline: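 DENV2 inoculum in EBSS at MOI 1 pre-incubated with test compound over a concentration series, 45 min at 37 °C. The mixture was added to cell monolayers for 1 h at 37 °C, then washed off with PBS. Inhibitor-free medium was added for 24 h (single cycle). Supernatant yield was titred by plaque assay on BHK-21 cells with CMC overlay, 4.5 days, crystal violet.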

DENV2 sE Q271E = DENV2 sE Q271E (Dengue virus type 2, UniProt P14340, Q551E); assay: Biolayer interferometry, DENV2 sE Q271E; type: binding, dengue virus serotype 2; conditions: versus wildtype sE
DENV2 sE-M196V = DENV2 sE-M196V (Dengue virus type 2, UniProt P14340, M476V); assay: Biolayer interferometry, DENV2 sE-M196V; type: binding, dengue virus serotype 2; conditions: versus wildtype sE
ZIKV PF13-251013-18 = assay: Viral infectivity assay; type: cell-based, Zika virus; conditions: read-out: IC90 against ZIKV PF13-251013-18, Vero cells

For `NC(=O)c1cccc(-c2cc(Nc3ccc(OC(F)(F)F)cc3)ncn2)c1` [GNF-2], the “Sensitivity of DENV2 E-M196V virus to compound” value [1] was “Reduced sensitivity”, the “Effect of Q271E substitution on binding” value (DENV2 sE Q271E) was “affinity comparable to wildtype” and the “Effect of M196V mutation on binding” value (DENV2 sE-M196V) was “more significantly affected”. The IC90 (ZIKV PF13-251013-18) was 107 µM.
